This note sets out measurements from ChEMBL document CHEMBL1122501, “Potential antiatherosclerotic agents. 2. (Aralkylamino)- and (alkylamino) benzoic acid analogues of cetaben” (1983).

Several values for one entry are separate records, joined by “and”; a condition that tells them apart may be missing. Equal values may be shown once.

Experiment [1] has as its target T1, Sterol O-acyltransferase 1 (Rattus norvegicus) (UniProt O70536).
T1 sequence (whole entry): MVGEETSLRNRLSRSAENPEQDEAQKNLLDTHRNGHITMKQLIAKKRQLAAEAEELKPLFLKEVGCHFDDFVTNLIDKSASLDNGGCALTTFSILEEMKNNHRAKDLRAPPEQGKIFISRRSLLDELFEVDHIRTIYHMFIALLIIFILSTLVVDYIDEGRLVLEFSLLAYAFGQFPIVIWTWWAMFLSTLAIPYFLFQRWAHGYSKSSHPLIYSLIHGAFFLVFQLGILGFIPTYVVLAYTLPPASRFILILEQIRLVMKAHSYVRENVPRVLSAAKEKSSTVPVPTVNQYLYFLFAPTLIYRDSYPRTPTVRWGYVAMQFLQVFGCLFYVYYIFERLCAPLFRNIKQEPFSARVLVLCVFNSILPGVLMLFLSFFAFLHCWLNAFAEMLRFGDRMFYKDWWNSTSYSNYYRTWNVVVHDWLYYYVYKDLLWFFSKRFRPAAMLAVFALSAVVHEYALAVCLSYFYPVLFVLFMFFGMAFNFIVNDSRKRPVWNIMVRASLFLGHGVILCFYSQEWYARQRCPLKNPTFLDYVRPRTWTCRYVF
Nature of the experiment: In vitro inhibitory activity against acyl coenzyme A:cholesterol acyltransferase (ACAT). Also on record: concentration or dose not given beside the values. The note with it: concentration not given here. In a few lines: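 ACAT enzyme from rat adrenal homogenate in 0.2 M KH2PO4 buffer pH 7.4, 1000g 15 min 5 °C supernatant (microsomal fraction). Supernatant + BSA (50 mg/mL) + compound at final 5.2 μg/mL + buffer preincubated 10 min 37 °C; [14C]oleoyl-CoA (0.4 μCi) added, 30 min 37 °C. Lipids extracted, TLC; cholesteryl ester zone counted. Mean % inhibition vs no-compound control; Student's t test.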

The subject of experiment [2] is Rattus norvegicus. The experiment in a line: In vivo triglyceride lowering activity, dosed at 0.03 % of the diet. Type of experiment: functional. The method, boiled down:
(§1)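 Male CFE or CD-1 Sprague-Dawley rats, 140-150 g; 8 per control group, 4 per test group. Compound mixed into ground chow (w/w) via MeOH-CHCl3 (1:3) solution, solvent evaporated; controls got solvent-treated chow. Fed ad libitum 5 days, food intake monitored, killed fed and bled. Serum sterols and triglycerides by adapted autoanalyzer methods; mean percent of control, Student's t test.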

The subject of experiment [3] is Rattus norvegicus. The experiment in a line: In vivo Sterol lowering activity at dose as 0.03 % of the diet. Type of experiment: functional. In a few lines:
as §1

Experiment [4] concerns Rattus norvegicus. Nature of the experiment: In vivo Sterol lowering activity at dose as 0.10 % of the diet. Type of experiment: functional. In a few lines:
as §1

The subject of experiment [5] is Rattus norvegicus. The experiment in a line: In vivo triglyceride lowering activity, dosed at 0.01 % of the diet. Type of experiment: functional. The method, boiled down: as §1
The subject of experiment [6] is Rattus norvegicus. Nature of the experiment: In vivo triglyceride lowering activity dosed at 0.10 % of the diet. Type of experiment: functional. The method, boiled down:
as §1

Experiment [7] relates to Rattus norvegicus. The experiment in a line: In vivo Sterol lowering activity at dose as 0.01 % of the diet. Type of experiment: functional. In a few lines: as §1
Experiment [8] deals with Rattus norvegicus. The experiment in a line: In vivo sterol lowering activity dosed at 0.10 % of the diet. Type of experiment: functional. In a few lines: as §1

Regarding `O=C(O)c1ccc(NC/C=C/c2ccc(Cl)cc2)cc1`, the inhibition (as a rule, the relative decrease from the control value, in per cent) in experiment [1] is 26%. In addition, the “serum triglycerides, percent of control” value came out at 48% in the experiment with Rattus norvegicus [2] and 54% in the experiment on Rattus norvegicus [6]. For the same molecule, in the experiment with Rattus norvegicus [3], the “serum sterol level, percent of control” value is reported as 92%. The figures for the “serum sterol, percent of control” value with Rattus norvegicus [4] and with Rattus norvegicus [7] were 90% and 83%, respectively. The same molecule displayed a Diet in the experiment with Rattus norvegicus [5] of 95%.
As for `O=C(O)c1ccc(C(=O)O)c(NCCCc2ccc(Cl)cc2)c1`, the inhibition in experiment [1] was found to be 0%. Further, the figures for the “serum triglycerides, percent of control” value in the experiment on Rattus norvegicus [2] and with Rattus norvegicus [6] were 57% and 51%, respectively. In addition, in the experiment with Rattus norvegicus [3], the “serum sterol level, percent of control” value came to 100%. Also, the “serum sterol, percent of control” value in the experiment on Rattus norvegicus [4] stood at 103%; in the experiment on Rattus norvegicus [7] it was 102%. This molecule also gave a Diet with Rattus norvegicus [5] of 72%.
`O=C(O)c1ccc(NCc2ccc(Cl)cc2)cc1`: the inhibition in experiment [1] was 15% and 13%.
Take `O=C(O)c1ccc(NCCCc2ccc(Cl)cc2)cc1` [listing 1 of 2 here]: the “serum triglycerides, percent of control” value is 54% with Rattus norvegicus [2] and 50% in the experiment on Rattus norvegicus [6]. Besides, in the experiment with Rattus norvegicus [3], the “serum sterol level, percent of control” value was found to be 94%. In addition, the “serum sterol, percent of control” value in the experiment on Rattus norvegicus [8] came to 72%; in the experiment on Rattus norvegicus [7], 94%. This molecule registered a Diet in the experiment with Rattus norvegicus [5] of 70%.
For the molecule `CCOC(=O)c1ccc(NCCCc2ccc(Cl)cc2)cc1`, the inhibition in experiment [1] was 42%. In the experiment on Rattus norvegicus [3], the “serum sterol level, percent of control” value worked out at 89%. For the same molecule, the “serum sterol, percent of control” value in the experiment with Rattus norvegicus [8] turned out to be 76%; in the experiment with Rattus norvegicus [7], 90%. The “serum triglycerides, percent of control” value in the experiment with Rattus norvegicus [6] was found to be 52%.
The molecule `CCOC(=O)c1ccc(NCCCCCCCCCC/C=C\c2cccs2)cc1` yielded an inhibition in experiment [1] of less than 47%. The “serum sterol, percent of control” value in the experiment with Rattus norvegicus [8] is on record as less than 82%. The “serum triglycerides, percent of control” value in the experiment with Rattus norvegicus [6] came to 72%.
`CCCCCCCCCCCCCCCCCCCNc1ccc(C(=O)O)cc1` gave an inhibition in experiment [1] of less than 36%.
`CCCCCCNc1ccc(C(=O)O)cc1`: in the experiment with Rattus norvegicus [4], the “serum sterol, percent of control” value came out at 94%.
In experiment [1], `COc1ccc(/C=C/C(=O)Nc2ccc(C(=O)O)cc2)cc1` registered an inhibition of 20%.
Take `CCCCCCCCCCCCCCCCCCNc1ccc(C(=O)O)cc1`: the inhibition in experiment [1] is less than 60%.
The same measure, in the same setting: with `CCOC(=O)c1ccc(NCCCCCCc2cccs2)cc1` the figure was 63%.
In the case of `C=C(CCCCCCCCCC)CCCCCNc1ccc(C(=O)OCC)cc1`, the inhibition in experiment [1] came to 9%. Moreover, the “serum sterol, percent of control” value in the experiment with Rattus norvegicus [8] is less than 88%. Moreover, the “serum triglycerides, percent of control” value in the experiment with Rattus norvegicus [6] was less than 56%.
In the case of `CCCCCCCCCCCCCNc1ccc(C(=O)OCC)cc1`, in experiment [1], the inhibition is less than 22%. The “serum sterol, percent of control” value in the experiment on Rattus norvegicus [8] is listed as 91%. For the same molecule, the “serum triglycerides, percent of control” value in the experiment on Rattus norvegicus [6] is less than 70%.
As to `CCN(CCCc1ccc(Cl)cc1)c1ccc(C(=O)O)cc1`, the inhibition in experiment [1] was determined as 52%. Besides, in the experiment with Rattus norvegicus [4], the “serum sterol, percent of control” value stood at 83%. Besides, the “serum triglycerides, percent of control” value with Rattus norvegicus [6] was 68%.
`CCOC(=O)c1ccc(N(CC)CCCc2ccc(Cl)cc2)cc1` yielded an inhibition in experiment [1] of 48%. The “serum sterol, percent of control” value in the experiment on Rattus norvegicus [4] amounted to 86%. Besides, the “serum triglycerides, percent of control” value with Rattus norvegicus [6] stood at 67%.
In the case of `O=C([O-])c1ccc(NCCCc2ccc(Cl)cc2)cc1.[Na+]`, the “serum triglycerides, percent of control” value was found to be 60% in the experiment with Rattus norvegicus [2] and 52% in the experiment on Rattus norvegicus [6]. The “serum sterol level, percent of control” value in the experiment on Rattus norvegicus [3] was 92%. Also, the “serum sterol, percent of control” value with Rattus norvegicus [8] is 84%; with Rattus norvegicus [7], 94%. The molecule further gave a Diet in the experiment with Rattus norvegicus [5] of 72%.
Take `O=C(O)c1ccc(NCCCc2ccc(Cl)cc2)cc1` [listing 2 of 2 here]: the inhibition in experiment [1] was 18% and 19%.
On the same count and under the same terms, with `CCOC(=O)c1ccc(NCCCCCCCCCC/C=C/c2cccs2)cc1` the figure was less than 62%; with `COc1ccc(CCC(=O)Nc2ccc(C(=O)O)cc2)cc1`, 0%.
With `CN(CCCc1ccc(Cl)cc1)c1ccc(C(=O)O)cc1`, the inhibition in experiment [1] is 24%. Also, in the experiment on Rattus norvegicus [4], the “serum sterol, percent of control” value worked out at 107%. Moreover, the “serum triglycerides, percent of control” value in the experiment with Rattus norvegicus [6] is listed as 74%.
The matching figures for `CCOC(=O)c1ccc(NCCCc2c(Cl)cccc2Cl)cc1`: 62%, 92% and 64%.
Regarding `CCOC(=O)c1ccc(NCCCc2ccc(OC)cc2)cc1`, in experiment [1], the inhibition was 54%. The “serum triglycerides, percent of control” value with Rattus norvegicus [2] was found to be 59%; with Rattus norvegicus [6], 60%. Also, the “serum sterol level, percent of control” value in the experiment with Rattus norvegicus [3] is reported as 90%. For the same molecule, the “serum sterol, percent of control” value is 86% in the experiment with Rattus norvegicus [8] and 97% in the experiment on Rattus norvegicus [7]. Besides, in the experiment with Rattus norvegicus [5], the Diet was found to be 82%.
With `CCOC(=O)c1ccc(NCCCCCCCCCCCCc2cccs2)cc1`, the inhibition in experiment [1] was less than 40%. The “serum sterol, percent of control” value with Rattus norvegicus [8] stood at 103%. The “serum triglycerides, percent of control” value with Rattus norvegicus [6] was less than 46%.
`CCCCCCCCCCCCCCCCNc1ccc(C(=O)O)cc1` had an inhibition in experiment [1] of less than 53%.
The molecule `CCCCCCCCCCCCCNc1ccc(C(=O)O)cc1` returned an inhibition in experiment [1] of less than 29%.
For `CCOC(=O)c1ccc(N(C)CCCc2ccc(Cl)cc2)cc1`, the inhibition in experiment [1] was found to be 53%. Besides, in the experiment on Rattus norvegicus [4], the “serum sterol, percent of control” value was determined as 99%. Moreover, in the experiment with Rattus norvegicus [6], the “serum triglycerides, percent of control” value was found to be 49%.
On to `CCCCCCCCCC/C=C/CCCNc1ccc(C(=O)O)cc1`, for which the inhibition in experiment [1] is less than 46%.
`C=CCCCCCCCC/C=C/CCCNc1ccc(C(=O)O)cc1` registered an inhibition in experiment [1] of less than 44%.
In experiment [1], `O=C(O)c1ccc(NCCCc2ccc(Cl)c(Cl)c2)cc1` showed an inhibition of 19%. Further, the “serum triglycerides, percent of control” value in the experiment with Rattus norvegicus [2] is listed as 70%; with Rattus norvegicus [6] it was 63%. In the experiment on Rattus norvegicus [3], the “serum sterol level, percent of control” value was 89%. In addition, the “serum sterol, percent of control” value turned out to be 73% in the experiment with Rattus norvegicus [8] and 96% with Rattus norvegicus [7]. Moreover, in the experiment on Rattus norvegicus [5], the Diet came to 79%.
`CCCCCCCCCCCc1nc(CNc2ccc(C(=O)OCC)cc2)c[nH]1` came in with an inhibition in experiment [1] of less than 59%. Moreover, the “serum sterol, percent of control” value in the experiment on Rattus norvegicus [8] is listed as 100%. Also, in the experiment on Rattus norvegicus [6], the “serum triglycerides, percent of control” value is 83%.
In the case of `CCCCCCCCCCCCCCCCCNc1ccc(C(=O)OCC)cc1`, the “serum sterol, percent of control” value in the experiment with Rattus norvegicus [8] came out at 111%.
Molecule `CCOC(=O)c1ccc(NCc2ccc(Cl)cc2)cc1` gave an inhibition in experiment [1] of 33%. Further, the figures for the “serum triglycerides, percent of control” value in the experiment with Rattus norvegicus [2] and in the experiment with Rattus norvegicus [6] were 53% and 50%, respectively. Besides, the “serum sterol level, percent of control” value in the experiment with Rattus norvegicus [3] worked out at 86%. Further, the “serum sterol, percent of control” value with Rattus norvegicus [8] was found to be 84%; with Rattus norvegicus [7], 94%. Besides, the Diet in the experiment with Rattus norvegicus [5] worked out at 78%.
For the molecule `CCCCCCCCCCCCNc1ccc(C(=O)O)cc1`, the inhibition in experiment [1] was < 21% and 17%.
Take `O=[N+]([O-])c1ccc(CCCNc2ccccc2)cc1`: in experiment [1], the inhibition came out at 46%. Also, the “serum triglycerides, percent of control” value in the experiment on Rattus norvegicus [2] is listed as 61%; in the experiment with Rattus norvegicus [6], 49%. Further, the “serum sterol level, percent of control” value with Rattus norvegicus [3] stood at 88%. Also, the “serum sterol, percent of control” value in the experiment with Rattus norvegicus [4] was found to be 87%; with Rattus norvegicus [7], 90%. Further, the Diet in the experiment on Rattus norvegicus [5] was 90%.
For `CCCCCCCCc1ccc(CCCNc2ccc(C(=O)OCC)cc2)s1`, the inhibition in experiment [1] is less than 57%. The “serum sterol, percent of control” value with Rattus norvegicus [8] is given as less than 83%. For the same molecule, the “serum triglycerides, percent of control” value with Rattus norvegicus [6] is less than 46%.
`CCCCCCCCCCCCCCCCNc1ccc(C(=O)OC)cc1` gave an inhibition in experiment [1] of 0%. Besides, the “serum sterol, percent of control” value with Rattus norvegicus [8] was determined as 97%. Also, the “serum triglycerides, percent of control” value with Rattus norvegicus [6] was 85%.
`CCOC(=O)c1ccc(NC(=O)/C=C/c2ccc(OC)cc2)cc1` returned an inhibition in experiment [1] of 52%.
